Here are results for one compound from ChEMBL document CHEMBL4732120, “Discovery of novel PARP/PI3K dual inhibitors with high efficiency against BRCA-proficient triple negative breast cancer” (Eur J Med Chem, 2021).

SMILES strings stand for the structures. pIC50: −log10 of the molar value.

One data set deals with MDA-MB-468. Kind of data set: Induction of apoptosis in human MDA-MB-468 cells assessed as necrotic cells at 1 uM measured after 72 hrs by Annexin V-FITC/propidium iodide staining based flow cytometry (reference value: 0.13%). It counts as functional.
Data set [1] in a line: Elimination rate constant in mouse liver microsomes measured after 1 hr. Type of data set: ADME, Microsome. Put shortly: (§1)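 Compound incubated 1 h with mouse, rat, dog, monkey or human liver microsomes. Derived values were the elimination rate constant k, the elimination half-life T1/2 and the intrinsic clearance CLint.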
A general note: Liver microsomes are a subcellular fraction often used to study metabolism.

A short description of data set [2]: Elimination half life in human liver microsomes measured after 1 hr. Type of data set: ADME, Microsome. The conditions noted are these: read-out: beta t1/2. Put shortly:
as §1

Data set [3] is described as follows: Elimination half life in monkey liver microsomes measured after 1 hr. It counts as ADME, Macaca mulatta, Microsome. The conditions noted are these: rhesus monkey, read-out: beta t1/2. In short, it runs like this:
as §1

The nature of data set [4]: Elimination half life in dog liver microsomes measured after 1 hr. Type of data set: ADME, Canis lupus familiaris, Microsome. The conditions noted are these: read-out: beta t1/2. Put shortly:
as §1

Data set [5] in a line: Elimination half life in rat liver microsomes measured after 1 hr. It counts as ADME, Microsome. The settings on record: read-out: beta t1/2. Put shortly: as §1
The nature of data set [6]: Elimination half life in mouse liver microsomes measured after 1 hr. The conditions noted are these: read-out: beta t1/2. Type of data set: ADME, Microsome. Put shortly:
as §1

Data set [7] can be described thus: Intrinsic clearance in dog liver microsomes measured after 1 hr. The settings on record: read-out: CLH. It counts as ADME, Canis lupus familiaris, Microsome. In short, it runs like this:
as §1

A short description of data set [8]: Intrinsic clearance in rat liver microsomes measured after 1 hr. The settings on record: read-out: CLH. Type of data set: ADME, Microsome. In short, it runs like this:
as §1

Data set [9] can be described thus: Apparent permeability across basolateral to apical side in human Caco2 cells assessed as drug recovery at 5 uM measured after 120 mins. Type of data set: ADME, cell-based. The settings on record: Caco-2, read-out: Drug recovery. Put shortly: (§2)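 Bidirectional permeability run, apical-to-basolateral and basolateral-to-apical. Test compound at 5 µM, incubated 120 min. Papp (10^-6 cm/s), recovery (%) and efflux ratio reported as the mean of two experiments.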
On the technique in general: Passage across Caco-2 layers is used to estimate intestinal permeability.

A short description of data set [10]: Apparent permeability across basolateral to apical side in human Caco2 cells at 5 uM measured after 120 mins. The conditions noted are these: Caco-2. Type of data set: ADME, cell-based. In short, it runs like this: as §2
The nature of data set [11]: Toxicity in Sprague-Dawley rat assessed as change in body weight at 1000 mg/kg, po administered as single dose measured on day 4 (reference value: 280 +/- 12 g). The settings on record: in vivo, 96 h, time 4 day. It counts as organism-based.
Data set [12] in a line: Toxicity in Sprague-Dawley rat assessed as death at 1000 mg/kg, po administered as single dose. It counts as organism-based. The conditions noted are these: in vivo. In short, it runs like this:
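Sprague-Dawley rats, n = 6 (3 male, 3 female), given a single oral dose of 1000 mg/kg. Deaths and body-weight change were recorded to estimate the maximum tolerated dose.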

A short description of data set [13]: Toxicity in […] cells xenografted BALB/c mouse assessed as mortality at 50 mg/kg, ip administered every two days for 34 days. It counts as organism-based. The settings on record: in vivo, 816 h, time 34 day.
Data set [14] concerns the target T1, Phosphatidylinositol 4,5-bisphosphate 3-kinase catalytic subunit delta isoform (Homo sapiens, UniProt O00329).
T1 sequence (O00329 whole entry): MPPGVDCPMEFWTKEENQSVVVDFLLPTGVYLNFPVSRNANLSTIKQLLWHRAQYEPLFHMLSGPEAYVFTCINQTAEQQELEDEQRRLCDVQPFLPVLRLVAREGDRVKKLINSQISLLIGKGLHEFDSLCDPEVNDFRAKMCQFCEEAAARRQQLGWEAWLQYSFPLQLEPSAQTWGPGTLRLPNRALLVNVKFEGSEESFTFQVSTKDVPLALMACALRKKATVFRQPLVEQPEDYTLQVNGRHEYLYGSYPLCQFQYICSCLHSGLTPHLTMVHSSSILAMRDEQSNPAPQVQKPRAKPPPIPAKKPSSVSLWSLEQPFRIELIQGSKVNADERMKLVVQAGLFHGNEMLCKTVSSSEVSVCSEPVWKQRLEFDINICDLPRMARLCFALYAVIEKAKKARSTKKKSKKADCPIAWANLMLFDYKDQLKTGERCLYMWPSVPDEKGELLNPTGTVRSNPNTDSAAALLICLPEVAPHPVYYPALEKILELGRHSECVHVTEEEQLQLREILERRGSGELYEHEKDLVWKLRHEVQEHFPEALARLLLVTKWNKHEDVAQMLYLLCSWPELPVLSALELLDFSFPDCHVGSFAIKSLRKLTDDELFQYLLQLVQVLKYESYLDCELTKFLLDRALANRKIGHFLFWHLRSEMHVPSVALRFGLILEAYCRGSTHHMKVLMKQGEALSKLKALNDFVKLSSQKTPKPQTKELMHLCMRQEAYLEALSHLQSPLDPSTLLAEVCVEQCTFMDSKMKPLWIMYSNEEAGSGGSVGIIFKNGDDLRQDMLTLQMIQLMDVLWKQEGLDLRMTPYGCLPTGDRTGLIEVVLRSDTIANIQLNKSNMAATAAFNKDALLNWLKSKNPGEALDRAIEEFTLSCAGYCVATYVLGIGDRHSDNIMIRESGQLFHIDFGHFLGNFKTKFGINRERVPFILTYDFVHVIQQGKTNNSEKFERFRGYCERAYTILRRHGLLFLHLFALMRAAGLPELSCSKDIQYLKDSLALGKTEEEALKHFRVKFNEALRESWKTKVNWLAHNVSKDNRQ
Description: Inhibition of PI3Kdelta (unknown origin).

Data set [15] addresses Phosphatidylinositol 4,5-bisphosphate 3-kinase catalytic subunit beta isoform (Homo sapiens, UniProt P42338). Kind of data set: Inhibition of PI3Kbeta (unknown origin).

Phosphatidylinositol 4,5-bisphosphate 3-kinase catalytic subunit beta isoform, sequence (P42338 whole entry, canonical isoform): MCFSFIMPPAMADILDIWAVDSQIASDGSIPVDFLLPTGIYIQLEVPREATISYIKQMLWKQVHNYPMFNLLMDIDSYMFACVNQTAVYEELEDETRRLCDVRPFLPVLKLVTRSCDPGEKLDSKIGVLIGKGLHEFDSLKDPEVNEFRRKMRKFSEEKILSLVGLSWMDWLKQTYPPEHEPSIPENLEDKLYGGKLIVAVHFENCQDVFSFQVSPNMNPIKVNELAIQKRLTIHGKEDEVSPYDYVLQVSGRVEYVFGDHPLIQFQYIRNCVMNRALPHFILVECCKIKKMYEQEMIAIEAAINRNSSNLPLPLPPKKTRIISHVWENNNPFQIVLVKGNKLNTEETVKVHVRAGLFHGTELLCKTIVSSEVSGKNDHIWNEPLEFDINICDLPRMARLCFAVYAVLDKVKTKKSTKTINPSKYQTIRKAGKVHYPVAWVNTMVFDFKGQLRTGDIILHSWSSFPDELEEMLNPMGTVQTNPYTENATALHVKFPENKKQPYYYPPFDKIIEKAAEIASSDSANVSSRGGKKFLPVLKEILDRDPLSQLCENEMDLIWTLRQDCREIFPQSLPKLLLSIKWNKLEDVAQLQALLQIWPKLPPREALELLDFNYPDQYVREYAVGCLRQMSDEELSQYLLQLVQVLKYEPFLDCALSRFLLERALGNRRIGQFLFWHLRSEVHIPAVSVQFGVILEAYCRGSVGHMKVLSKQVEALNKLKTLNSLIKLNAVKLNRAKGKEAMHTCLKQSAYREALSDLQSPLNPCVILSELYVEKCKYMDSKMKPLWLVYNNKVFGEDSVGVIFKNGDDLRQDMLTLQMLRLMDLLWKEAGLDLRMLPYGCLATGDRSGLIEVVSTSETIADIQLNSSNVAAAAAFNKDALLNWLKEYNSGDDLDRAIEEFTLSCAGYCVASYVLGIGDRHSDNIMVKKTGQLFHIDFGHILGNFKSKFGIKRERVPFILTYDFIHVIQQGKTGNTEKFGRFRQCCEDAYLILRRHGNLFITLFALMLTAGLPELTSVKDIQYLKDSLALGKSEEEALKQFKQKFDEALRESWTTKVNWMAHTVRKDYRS

On to `NC(=O)c1cccc2cc(C(=O)N3CCN(c4nc(-c5cnc(NC(=O)CN6CCOCC6)cc5C(F)(F)F)nc(N5CCOCC5)n4)CC3)oc12`, for which the Activity in the data set on MDA-MB-468 was 3.47%; in [11], 272 g; in data set [12], “Non-Toxic”; in data set [13], “Non-Toxic”. This compound showed a k el at 1 h in data set [1] of 0.000663 s⁻¹. For the same compound, the half-life in data set [2] was found to be 107 min; in data set [3], 59.1 min; in data set [4], 47.3 min; in data set [5], 42.2 min; in data set [6], 17.4 min. Besides, the microsomal CLint came out at 29.3 µL/min/mg in data set [7] and 32.9 µL/min/mg in data set [8]. Besides, the recovery at 2 h, 5 µM in data set [9] is 99.9%. For the same compound, the Papp B→A (commonly the apparent permeability from the basolateral to the apical side of a cell layer) at 2 h, 5 µM in [10] turned out to be 22.1 ×10⁻⁶ cm/s. Moreover, the negative-log IC50 (pIC50) – broadly, the negative decadic logarithm of the IC50, by convention in mol/L – in data set [14] was 6.71; in data set [15], 6.42.
